Published values gathered from unrelated publications.
Protocols differ between the studies behind these lines.
Cell line: NCI-H1975
Effect on: cell growth or viability

Structure (SMILES)	method	tested at	time	endpoint	result
CC(C)(C)[C@H](N)C(=O)Nc1ccccc1/N=c1\cc(-c2ccc3c(c2)OCCO3)oc2cc(F)ccc12	CCK-8	1 µM	–	inhibition	-7.44%
COc1cccc(NC(=O)Nc2nc3cc(-c4ccc5ncn(CCN(C)C)c(=O)c5c4)ccc3s2)c1	MTT	–	72 h	IC50	> 20 µM
N[C@@H](CO)C(=O)Nc1ccccc1/N=c1\cc(-c2ccc3c(c2)OCO3)oc2ccccc12	CCK-8	1 µM	–	inhibition	-1.95%
CCCn1cnc2ccc(-c3ccc(NC(=O)CC4CC4)nc3)cc2c1=O	CCK-8	–	72 h	IC50	3.48 µM
C#Cc1cccc(Nc2ncnc3cc(OCCOC)c(OCCOC)cc23)c1	MTT	–	72 h	IC50	5.72 µM
CCCn1cnc2ccc(-c3ccc(NC(=O)c4ccccc4)nc3)cc2c1=O	CCK-8	–	72 h	IC50	0.095 µM
Cc1ccc(NC(=O)Nc2nc3cc(-c4ccc5ncn(Cc6ccccc6)c(=O)c5c4)ccc3s2)cc1	MTT	–	72 h	IC50	> 20 µM
COc1ccc2/c(=N/c3ccccc3NC(=O)[C@H](C)N)cc(-c3ccc4c(c3)OCCO4)oc2c1	CCK-8	1 µM	–	inhibition	5.17%
CCCCC(=O)Nc1ccc(-c2ccc3ncn(CC4CCC4)c(=O)c3c2)cn1	CCK-8	–	72 h	IC50	1.4 µM
COc1ccc(NC(=O)Nc2nc3cc(-c4ccc5ncn(CCN(C)C)c(=O)c5c4)ccc3s2)cc1	MTT	–	72 h	IC50	> 20 µM
